Test results: ChEMBL document CHEMBL1141109, “Synthesis of an estrogen receptor beta-selective radioligand: 5-[18F]fluoro-(2R,3S)-2,3-bis(4-hydroxyphenyl)pentanenitrile and comparison of in vivo distribution with 16alpha-[18F]fluoro-17beta-estradiol” (J Med Chem, 2005)
Blank lines part the entries; values can stand above or below the compound they belong to.

Tests used:
[1] = Biodistribution of [18F]FES in alpha estrogen receptor knock out mouse uterus after 30 min; (n=3); format: ADME, organism-based; settings: in vivo, 0.5 h
[2] = Biodistribution of [18F]FES in beta estrogen receptor knock out mouse lung after 30 min(n=2); mice in nonestrus stage; format: ADME, organism-based; settings: in vivo, 0.5 h
[3] = Biodistribution of [18F]FES in beta estrogen receptor knock out mouse liver after 30 min(n=2); mice in nonestrus stage; format: ADME, organism-based; settings: in vivo, 0.5 h
[4] = Biodistribution of [18F]FES in beta estrogen receptor knock out mouse muscle after 30 min(n=2); mice in nonestrus stage; format: ADME, organism-based, Muscle tissue; settings: in vivo, 0.5 h
[5] = Biodistribution of [18F]FES in beta estrogen receptor knock out mouse uterus after 2 h; (n=3); format: ADME, organism-based; settings: in vivo
[6] = Biodistribution of [18F]FES in beta estrogen receptor knock out mouse heart after 1 h; (n=3); format: ADME, organism-based; settings: in vivo
[7] = Biodistribution of [18F]FES in alpha estrogen receptor knock out mouse blood after 2 h; (n=3); format: ADME, organism-based; settings: in vivo
Procedure, shortened: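 Female αERKO mice were rested 48 h after shipping and fed estrogen-free chow. They were staged by daily vaginal smears and studied in diestrus. Each received 13 µCi [18F]FES in 100 µL 10% ethanol/saline and was sacrificed at 30 min, 1 h or 2 h (n = 3 per time). Tissue uptake is given as %ID/g ± SD.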

[8] = Biodistribution of [18F]FES in beta estrogen receptor knock out mouse thymus after 2 h; (n=3); format: ADME, organism-based; settings: in vivo
[9] = Biodistribution of [18F]-FES in beta estrogen receptor knock out mouse lung after 2 h; (n=3); format: ADME, organism-based; settings: in vivo
Procedure, shortened: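 Female βERKO mice in estrus were used because repeated swabbing had induced pseudopregnancy. They were fed estrogen-free chow. Each received 13 µCi [18F]FES in 100 µL 10% ethanol/saline and was sacrificed at 30 min, 1 h or 2 h (n = 3 each). Tissue uptake is given as %ID/g ± SD.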

[10] = Biodistribution of [18F]FES in alpha estrogen receptor knock out mouse thymus after 1 h; (n=3); format: ADME, organism-based; settings: in vivo
[11] = Biodistribution of [18F]FES in alpha estrogen receptor knock out mouse uterus after 1 h; (n=3); format: ADME, organism-based; settings: in vivo
[12] = Biodistribution of [18F]FEDPN in beta estrogen receptor knock out mouse liver after 30 min; (n=3); format: ADME, organism-based; settings: in vivo, 0.5 h
Procedure, shortened: (§1)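 αERKO and βERKO mice, staged by daily vaginal smears and kept on estrogen-free chow, were studied in a nonestrous stage. Each mouse received 11 μCi of tracer in 130 μL of 10% ethanol/saline. Mice were killed at 30 min, 1 h or 2 h (n = 3 each). Organs were removed, blotted, weighed and gamma-counted against an injectate standard. Uptake is given as %ID/g ± SD.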

[13] = Biodistribution of [18F]-FEDPN in alpha estrogen receptor knock out mouse blood after 30 min; (n=3); format: ADME, organism-based; settings: in vivo, 0.5 h
Procedure, shortened: (§2)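 ERKO female mice (αERKO or βERKO), rested 48 h after shipping, placed on estrogen-free chow, and staged by daily vaginal smears. Injected in a nonestrous stage with 11 µCi [18F]FEDPN in 130 µL of 10% ethanol/saline. Killed at 30 min, 1 h or 2 h. Organs counted and reported as %ID/g ± SD, three animals per point.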

[14] = Biodistribution of [18F]FEDPN in alpha estrogen receptor knock out mouse spleen after 30 min; (n=3); format: ADME, organism-based; settings: in vivo, 0.5 h; procedure, shortened: as §1
[15] = Biodistribution of [18F]FEDPN in alpha estrogen receptor knock out mouse uterus after 30 min; (n=3); format: ADME, organism-based; settings: in vivo, 0.5 h; procedure, shortened: as §1
[16] = Biodistribution of [18F]FEDPN in alpha estrogen receptor knock out mouse heart after 1 h; (n=3); format: ADME, organism-based; settings: in vivo; procedure, shortened: as §2
[17] = Biodistribution of [18F]FEDPN in rat ovaries after 2 h when given in tail vein; (n=5); format: ADME, organism-based, Female gonad; settings: in vivo, iv
Procedure, shortened: (§3)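 Immature female Sprague–Dawley rats (<25 days old) under isoflurane/O2 got 20 µCi tracer in 150 µL 20% ethanol/saline by tail vein. […] Rats were killed at 30 min, 1 h or 2 h. Organs were blotted, weighed and gamma-counted against an injectate standard. Data are %ID/g ± SD, five rats per point.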

[18] = Biodistribution of [18F]FEDPN in rat heart after 30 min when given in tail vein; (n=5); format: ADME, organism-based; settings: in vivo, iv, 0.5 h; procedure, shortened: as §3
[19] = Biodistribution of [18F]FEDPN in rat liver after 30 min when given in tail vein; (n=5); format: ADME, organism-based; settings: in vivo, iv, 0.5 h; procedure, shortened: as §3
[20] = Biodistribution of [18F]-FEDPN in rat blood after 1 hr when given in tail vein; (n=5); format: ADME, organism-based; settings: in vivo, iv
Procedure, shortened: (§4)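 Immature female Sprague–Dawley rats (<25 days old) anesthetized with isoflurane/O2. Given 20 µCi tracer by tail vein in 150 µL of 20% ethanol/saline. […] Killed at 30 min, 1 h or 2 h. Blood and organs blotted, weighed and gamma-counted against a standard dilution of the injectate. Reported as %ID/g ± SD, n=5.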

[21] = Biodistribution of [18F]-FEDPN in rat heart after 2 hr when given in tail vein; (n=5); format: ADME, organism-based; settings: in vivo, iv; procedure, shortened: as §4
[22] = Biodistribution of [18F]FEDPN in rat spleen after 1 h when given in tail vein; (n=5); format: ADME, organism-based; settings: in vivo, iv; procedure, shortened: as §3
[23] = Biodistribution of [18F]-FEDPN in rat spleen after 2 hr when given in tail vein; (n=5); format: ADME, organism-based; settings: in vivo, iv; procedure, shortened: as §4
[24] = Biodistribution of [18F]FEDPN in rat muscle after 30 min when given in tail vein; (n=5); format: ADME, organism-based, Muscle tissue; settings: in vivo, iv, 0.5 h; procedure, shortened: as §3
[25] = Biodistribution of [18F]FEDPN in rat spleen after 30 min when given in tail vein; (n=5); format: ADME, organism-based; settings: in vivo, iv, 0.5 h; procedure, shortened: as §3
[26] = Biodistribution of [18F]-FEDPN in rat lung after 1 hr block when given in tail vein; (n=5); format: ADME, organism-based; settings: in vivo, iv; procedure, shortened: as §4
[27] = Biodistribution of [18F]-FEDPN in rat kidney after 1 hr block when given in tail vein; (n=5); format: ADME, organism-based; settings: in vivo, iv; procedure, shortened: as §4
[28] = Biodistribution of [18F]FEDPN in beta estrogen receptor knock out mouse kidney after 2 h; (n=3); format: ADME, organism-based; settings: in vivo; procedure, shortened: as §1
[29] = Biodistribution of [18F]FEDPN in beta estrogen receptor knock out mouse bone after 30 min; (n=3); format: ADME, organism-based, Bone element; settings: in vivo, 0.5 h; procedure, shortened: as §1
[30] = Biodistribution of [18F]FEDPN in beta estrogen receptor knock out mouse lung after 30 min; (n=3); format: ADME, organism-based; settings: in vivo, 0.5 h; procedure, shortened: as §1
[31] = Biodistribution of [18F]FEDPN in alpha estrogen receptor knock out mouse muscle after 2 h; (n=3); format: ADME, organism-based, Muscle tissue; settings: in vivo; procedure, shortened: as §1
[32] = Biodistribution of [18F]FEDPN in beta estrogen receptor knock out mouse ovaries after 2 h; (n=3); format: ADME, organism-based, Female gonad; settings: in vivo; procedure, shortened: as §1
[33] = biological target: T1, Estrogen receptor (Mus musculus) (UniProt O08537+P19785); test: Ratio of [18F]FEDPN uptake in uterus of ERbeta KO-mouse and ERalpha KO-mouse (nonestrus) after 1 hr
T1 sequence (O08537 whole entry, looked up): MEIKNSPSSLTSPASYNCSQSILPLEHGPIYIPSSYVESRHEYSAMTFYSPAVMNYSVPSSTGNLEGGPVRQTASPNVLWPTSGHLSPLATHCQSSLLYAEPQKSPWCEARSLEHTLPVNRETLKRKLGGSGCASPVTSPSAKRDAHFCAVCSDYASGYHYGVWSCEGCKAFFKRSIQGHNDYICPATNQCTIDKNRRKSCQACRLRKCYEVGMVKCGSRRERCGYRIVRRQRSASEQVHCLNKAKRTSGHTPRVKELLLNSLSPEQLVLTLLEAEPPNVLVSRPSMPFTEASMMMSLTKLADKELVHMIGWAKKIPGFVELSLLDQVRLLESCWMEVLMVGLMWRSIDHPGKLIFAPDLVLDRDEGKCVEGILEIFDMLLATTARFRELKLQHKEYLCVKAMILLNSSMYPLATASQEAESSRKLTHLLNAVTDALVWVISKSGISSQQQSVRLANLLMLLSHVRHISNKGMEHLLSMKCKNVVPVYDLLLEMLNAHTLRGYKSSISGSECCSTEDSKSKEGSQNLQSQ
T1 sequence (P19785 whole entry, looked up): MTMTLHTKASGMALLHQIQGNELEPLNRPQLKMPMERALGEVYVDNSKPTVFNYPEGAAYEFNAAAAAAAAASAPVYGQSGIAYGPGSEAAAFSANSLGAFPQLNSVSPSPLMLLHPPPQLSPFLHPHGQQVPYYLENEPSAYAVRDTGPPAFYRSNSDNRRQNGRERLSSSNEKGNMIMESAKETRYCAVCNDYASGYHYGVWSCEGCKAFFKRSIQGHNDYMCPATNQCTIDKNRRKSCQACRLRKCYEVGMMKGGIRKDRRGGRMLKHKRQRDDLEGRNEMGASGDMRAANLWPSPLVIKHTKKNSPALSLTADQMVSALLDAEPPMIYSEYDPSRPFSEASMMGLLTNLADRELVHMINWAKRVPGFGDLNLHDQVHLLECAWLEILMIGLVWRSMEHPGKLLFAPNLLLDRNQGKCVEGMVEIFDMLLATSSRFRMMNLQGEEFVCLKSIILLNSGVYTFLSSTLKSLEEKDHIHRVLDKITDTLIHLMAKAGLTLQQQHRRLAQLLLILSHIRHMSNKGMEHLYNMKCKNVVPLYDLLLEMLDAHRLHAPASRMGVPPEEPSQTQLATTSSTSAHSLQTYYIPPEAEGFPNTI

[34] = biological target: T1, Estrogen receptor (Mus musculus); test: Ratio of [18F]FEDPN uptake in ovaries of ERbeta KO-mouse and ERalpha KO-mouse (nonestrus) after 1 hr
[35] = biological target: T1, Estrogen receptor (Mus musculus); test: Ratio of [18F]FEDPN uptake in ovaries of ERbeta KO-mouse (diestrus) and ERalpha KO-mouse (nonestrus) after 30 min

Biodistribution [1]: 2.4 %ID/g
Biodistribution [2]: 3.57 %ID/g
Biodistribution [3]: 7.91 %ID/g
Biodistribution [4]: 1.89 %ID/g
Biodistribution [5]: 9.23 %ID/g
Biodistribution [6]: 0.46 %ID/g
Biodistribution [7]: 0.12 %ID/g
Biodistribution [8]: 0.38 %ID/g
Biodistribution [9]: 0.54 %ID/g
Biodistribution [10]: 0.21 %ID/g
Biodistribution [11]: 0.82 %ID/g
SMILES: C[C@]12CC[C@@H]3c4ccc(O)cc4CC[C@H]3[C@@H]1C[C@@H](F)[C@@H]2O [FLUOROESTRADIOL]

Biodistribution [12]: 4.55 %ID/g
Biodistribution [13]: 0.73 %ID/g
Biodistribution [14]: 0.99 %ID/g
Biodistribution [15]: 1.11 %ID/g
Biodistribution [16]: 0.74 %ID/g
Biodistribution [17]: 0.21 %ID/g
Biodistribution [18]: 0.49 %ID/g
Biodistribution [19]: 1.42 %ID/g
Biodistribution [20]: 0.55 %ID/g
Biodistribution [21]: 0.11 %ID/g
Biodistribution [22]: 0.16 %ID/g
Biodistribution [23]: 0.06 %ID/g
Biodistribution [24]: 0.57 %ID/g
Biodistribution [25]: 0.31 %ID/g
Biodistribution [26]: 0.27 %ID/g
Biodistribution [27]: 1.01 %ID/g
Biodistribution [28]: 1.39 %ID/g
Biodistribution [29]: 3.35 %ID/g
Biodistribution [30]: 5.38 %ID/g
Biodistribution [31]: 0.36 %ID/g
Biodistribution [32]: 0.17 %ID/g
Ratio [33]: 1.46
Ratio [34]: 0.79
Ratio [35]: 1.32
SMILES: N#C[C@H](c1ccc(O)cc1)[C@@H](CCF)c1ccc(O)cc1
